Tests used:
[1] = target: 11-beta-hydroxysteroid dehydrogenase 1 (Mus musculus, UniProt P50172); experiment: Inhibition of mouse microsomal 11beta-HSD1 overexpressed in HEK293 cells using [3H]-cortisone as substrate assessed as formation of [3H]-cortisol using [3H]cortisone by scintillation proximity assay in presence of NADPH
[2] = target: T1, 11-beta-hydroxysteroid dehydrogenase 1 (Homo sapiens, UniProt P28845); experiment: Inhibition of human microsomal 11beta-HSD1 overexpressed in HEK293 cells using [3H]-cortisone as substrate assessed as formation of [3H]-cortisol at 10 uM using [3H]cortisone by scintillation proximity assay in presence of NADPH
Method in brief: (§1)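 Human or mouse 11β-HSD1 inhibition measured in vitro by scintillation proximity assay (SPA). Every isolate was first screened at a single concentration of 10 μM. […] Glycyrrhetinic acid served as the positive control. Other assay conditions follow an earlier report.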
Target sequence in this assay (P28845 whole entry, looked up): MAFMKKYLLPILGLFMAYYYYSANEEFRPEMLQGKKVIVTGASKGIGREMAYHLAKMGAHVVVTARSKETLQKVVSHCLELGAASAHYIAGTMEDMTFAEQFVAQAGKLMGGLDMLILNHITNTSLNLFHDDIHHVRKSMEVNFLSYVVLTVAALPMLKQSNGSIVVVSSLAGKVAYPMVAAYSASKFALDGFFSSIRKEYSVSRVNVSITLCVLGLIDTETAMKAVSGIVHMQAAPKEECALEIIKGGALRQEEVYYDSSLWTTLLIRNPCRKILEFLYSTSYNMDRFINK

[3] = target: 11-beta-hydroxysteroid dehydrogenase 1 (Mus musculus) (UniProt P50172); experiment: Inhibition of mouse microsomal 11beta-HSD1 overexpressed in HEK293 cells using [3H]-cortisone as substrate assessed as formation of [3H]-cortisol at 10 uM using [3H]cortisone by scintillation proximity assay in presence of NADPH; method in brief: as §1
[4] = target: T1, 11-beta-hydroxysteroid dehydrogenase 1; experiment: Inhibition of human microsomal 11beta-HSD1 overexpressed in HEK293 cells using [3H]-cortisone as substrate assessed as formation of [3H]-cortisol using [3H]cortisone by scintillation proximity assay in presence of NADPH
Target sequence in this assay (P28845 whole entry): as the sequence (P28845 whole entry, looked up) above

Chain of 11-beta-hydroxysteroid dehydrogenase 1 (Mus musculus) (P50172 whole entry, looked up): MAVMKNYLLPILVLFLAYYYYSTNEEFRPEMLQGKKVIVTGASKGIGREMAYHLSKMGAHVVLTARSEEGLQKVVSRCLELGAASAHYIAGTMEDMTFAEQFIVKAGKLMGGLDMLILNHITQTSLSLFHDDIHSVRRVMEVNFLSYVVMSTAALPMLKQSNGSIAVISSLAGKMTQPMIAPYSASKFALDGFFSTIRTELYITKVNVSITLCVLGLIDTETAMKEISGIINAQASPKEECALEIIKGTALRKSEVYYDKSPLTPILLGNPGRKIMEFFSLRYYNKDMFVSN
Chain of 11-beta-hydroxysteroid dehydrogenase 1 (Mus musculus, UniProt P50172) (P50172 whole entry): as the sequence (P50172 whole entry, looked up) above

Compound	IC50 ([1]; read-out: IC50)	inhibition [2]	inhibition [3]	IC50 [4]	IC50 ([1]; hek293)
C[C@@H]([C@@H]1O[C@@H]1C(O)C(C)(C)O)[C@@H]1CC[C@]2(C)C3=CC[C@H]4C(C)(C)[C@H](O)CC[C@]4(C)[C@H]3CC[C@@]12C (stereo partly specified)	1200 nM	> 50%	> 50%	1900 nM	
CC(=O)O[C@H]1C[C@@]2(C)[C@H](c3ccoc3)C[C@H]3O[C@]32[C@]2(C)C(=O)C(O)=C3C(C)(C)C(=O)C=C[C@]3(C)[C@@H]12		> 50%		9900 nM	Not Active
C[C@@H](C[C@@H](O)[C@H](O)C(C)(C)O)[C@@H]1CC[C@]2(C)C3=CC[C@H]4C(C)(C)C(=O)CC[C@]4(C)[C@H]3CC[C@@]12C	880 nM	< 50%	> 50%		
C[C@@H](C[C@@H](O)[C@@H]1OC1(C)C)[C@H]1CC[C@@]2(C)C3=CC[C@H]4C(C)(C)[C@@H](O)CC[C@]4(C)[C@H]3CC[C@]12C	3800 nM	< 50%	> 50%		
C[C@@H](C[C@@H](O)[C@@H]1OC1(C)C)[C@H]1CC[C@@]2(C)C3=CC[C@H]4C(C)(C)C(=O)CC[C@]4(C)[C@H]3CC[C@]12C	690 nM	< 50%	> 50%		

Source: ChEMBL document CHEMBL4477167, “Limonoids and Triterpenoids as 11β-HSD1 Inhibitors from Walsura robusta” (J Nat Prod, 2016)
